We go through 8 compounds from ChEMBL document CHEMBL1821614, “Synthesis and biological evaluation of novel Mannich bases of 2-arylimidazo[2,1-b]benzothiazoles as potential anti-cancer agents” (Eur J Med Chem, 2011).

Broadly, the IC50 is the point on the concentration scale where inhibition reaches its midpoint.

Molecules are shown by their SMILES. Activity calls are given as the source filed them. No cut-off for these calls is given here.

The subject of assay [1] is HepG2. The assay can be described thus: Cytotoxicity against human HepG2 cells at 4 uM after 24 hrs by MTT assay. The assay is classed as functional, cell-based. Put shortly: (§1)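 Cells were grown in DMEM with 10% FCS, penicillin and streptomycin at 37 °C under 5% CO2. They were seeded at 10,000 cells/well, left overnight, then treated 24 h. Medium was replaced with fresh medium, MTT was added and plates were held 2 h at 37 °C. Absorbance was read at 570 nm. Single-point runs used 4 µM. Data come from three independent experiments as mean ± S.D.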

The test system of assay [2] is HepG2. Put plainly: Induction of cell cycle arrest in human HepG2 assessed as accumulation at G0/G1-phase at 4 uM after 24 hrs by propidium iodide staining based FACS analysis. The assay is classed as functional. Put shortly:
(§2)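 HepG2 cells were seeded at 5 × 10^5 per 60 mm dish and grown 24 h. Compound was added at 4 µM for a further 24 h. Cells were harvested with trypsin-EDTA, fixed in ice-cold 70% ethanol 30 min at 4 °C and treated with RNase A 30 min at 37 °C. They were stained with propidium iodide/citrate/Triton X-100 solution and phase distribution was read by flow cytometry.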
(Flow cytometry measures light scatter and fluorescence of single cells or particles in a stream.)

The subject of assay [3] is HeLa. Put plainly: Selectivity ratio of IC50 for human HEK cells to IC50 for human HeLa cells. Put shortly: (§3)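 Selectivity index was calculated as the MTT IC50 in normal HEK cells divided by the IC50 in the given cancer line.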
A short description of assay [4]: Cytotoxicity against human HEK cells after 24 hrs by MTT assay. Conditions: HEK293, 24 h. The assay is classed as cell-based.
The subject of assay [5] is MCF7. The assay can be described thus: Selectivity ratio of IC50 for human HEK cells to IC50 for human MCF7 cells. Put shortly:
as §3

The subject of assay [6] is HepG2. The assay can be described thus: Induction of cell cycle arrest in human HepG2 assessed as accumulation at S-phase at 4 uM after 24 hrs by propidium iodide staining based FACS analysis. The assay is classed as functional. Put shortly:
as §2

Assay [7] deals with HepG2. The assay can be described thus: Cytotoxicity against human HepG2 cells after 24 hrs by MTT assay. The assay is classed as functional, cell-based. Conditions: HepG2, 24 h. Put shortly: as §1
Assay [8] relates to MCF7. The assay can be described thus: Cytotoxicity against human MCF7 cells after 24 hrs by MTT assay. In kind it is functional, cell-based. To be noted: MCF7, 24 h. Put shortly: as §1
On the technique in general: Tetrazolium assays rely on reduction of a dye to a coloured formazan, in cell work by metabolically active cells.

In assay [9] the test system is HepG2. Put plainly: Selectivity ratio of IC50 for human HEK cells to IC50 for human HepG2 cells. Put shortly: as §3
Assay [10] has as its system HepG2. The assay can be described thus: Induction of cell cycle arrest in human HepG2 assessed as accumulation at G2/M-phase at 4 uM after 24 hrs by propidium iodide staining based FACS analysis. The assay is classed as functional. Put shortly:
as §2

The subject of assay [11] is HeLa. The assay can be described thus: Cytotoxicity against human HeLa cells after 24 hrs by MTT assay. In kind it is functional, cell-based. Put shortly:
as §1

The test system of assay [12] is HeLa. Put plainly: Cytotoxicity against human HeLa cells at 4 uM after 24 hrs by MTT assay. The assay is classed as functional, cell-based. Put shortly: as §1
For assay [13], the system named is MCF7. The assay can be described thus: Cytotoxicity against human MCF7 cells at 4 uM after 24 hrs by MTT assay. The assay is classed as functional, cell-based. Put shortly: as §1
Assay [14] deals with HepG2. The assay can be described thus: Induction of apoptosis in human HepG2 cells assessed as caspase3 activation at 4 uM by fluorimetric analysis relative to control. In kind it is functional. Put shortly:
(§4)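 HepG2 cells were treated with compound at 4 µM, with an untreated control. Lysates were mixed with 2× reaction buffer containing DTT, caspase-3 substrate was added and the mix was incubated 1 h at 37 °C. Fluorescence was read at ex 400/em 505 nm and expressed as activity relative to the untreated control.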

The subject of assay [15] is HepG2. Put plainly: Down regulation of phosphorylated JNK protein in human HepG2 cells at 4 uM after 24 hrs by Western blot analysis. The assay is classed as functional, cell-based. Put shortly:
(§5)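 HepG2 cells exposed 24 h to compounds at 4 µM, with an untreated control and a YM-201627 reference. Lysates were resolved at 50 µg protein per lane on 12% SDS-PAGE and transferred to PVDF. Membranes were blocked 2 h at RT in TBST with 5% blocking powder, probed with primary antibody at 4 °C overnight and then HRP secondary (1:2000) 1 h at RT. Detection by chemiluminescence, with β-actin as loading control.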

For assay [16], the system named is HepG2. The assay can be described thus: Down regulation of p38 MPAK protein in human HepG2 cells at 4 uM after 24 hrs by Western blot analysis. The assay is classed as functional, cell-based. Put shortly: as §5
(In general: Immunoblotting shows a protein as a band on a membrane.)

Assay [17] deals with HepG2. The assay can be described thus: Down regulation of PKCalpha protein in human HepG2 cells at 4 uM after 24 hrs by Western blot analysis. The assay is classed as functional, cell-based. Put shortly:
as §5

The subject of assay [18] is HepG2. The assay can be described thus: Induction of cell cycle arrest at G2/M phase in human HepG2 cells assessed as down regulation of cyclin B1 at 4 uM after 24 hrs by Western blot analysis.
In assay [19] the test system is HepG2. The assay can be described thus: Upregulation of Chk2 protein in human HepG2 cells at 4 uM after 24 hrs by Western blot analysis. The assay is classed as functional, cell-based. Put shortly:
as §5

The test system of assay [20] is HepG2. Put plainly: Down regulation of […] protein in human HepG2 cells at 4 uM after 24 hrs by Western blot analysis. The assay is classed as functional, cell-based. Put shortly:
as §5

The test system of assay [21] is HepG2. Put plainly: Induction of apoptosis in human HepG2 cells assessed as caspase3 activation at 4 uM by fluorimetric analysis. The assay is classed as functional, cell-based. Put shortly: as §4
The test system of assay [22] is HepG2. Put plainly: Antiproliferative activity against human HepG2 cells assessed as down regulation of NF-kappaB protein at 4 uM after 24 hrs by Western blot analysis. In kind it is functional, cell-based. Put shortly: as §5
Assay [23] concerns HepG2. Put plainly: Down regulation of c-jun protein in human HepG2 cells at 4 uM after 24 hrs by Western blot analysis. The assay is classed as functional, cell-based. Put shortly: as §5

With `CCN(CC)CCOc1cccc(-c2cn3c(n2)sc2ccccc23)c1.Cl.Cl`, the result in the assay with HepG2 [1], in the assay with HeLa [12] and in the assay with MCF7 [13] was Active. Further, the Activity in the assay on HepG2 [2] is 64.19%; with HepG2 [6], 13.37%; with HepG2 [10] it was 22.43%. Also, the “Ratio IC50” value in the assay with HeLa [3] is 4.069; with MCF7 [5] it was 4.87; with HepG2 [9], 8.663. Moreover, the 50% inhibitory concentration (IC50) was found to be 17.5 µM in assay [4], 2.02 µM with HepG2 [7], 3.59 µM with MCF7 [8] and 4.3 µM in the assay on HeLa [11].
In the case of `Clc1ccc(-c2nc3sc4ccccc4n3c2CN2CCCC2)cc1`, the result in the assay with HepG2 [1], in the assay with HeLa [12] and in the assay on MCF7 [13] was Active. The Activity with HepG2 [2] is given as 81.75%; in the assay on HepG2 [6], 4.58%; in the assay with HepG2 [10], 13.66%. Also, the Ratio IC50 in the assay with HeLa [3] came out at 4.89; in the assay on MCF7 [5], 5.2; in the assay with HepG2 [9], 6.12. Besides, the IC50 in assay [4] turned out to be 21.2 µM; in the assay with HepG2 [7] it was 3.46 µM; in the assay with MCF7 [8], 4.07 µM; with HeLa [11] it was 4.33 µM.
For `CCOc1ccc2c(c1)sc1nc(-c3ccccc3)c(CN3CCCC3)n12`, the outcome in the assay with HepG2 [1], in the assay on HeLa [12] and in the assay with MCF7 [13] was Active. The results for the Activity in the assay on HepG2 [2], in the assay with HepG2 [6] and in the assay with HepG2 [10] were 60.12%, 12.64% and 27.23%, respectively. Also, the 50% inhibitory concentration (IC50) in assay [4] turned out to be 18.8 µM; in the assay on HepG2 [7] it was 3.76 µM; in the assay with MCF7 [8], 3.76 µM; in the assay with HeLa [11], 4.3 µM. Further, the Ratio IC50 with HepG2 [9] was determined as 5.
In the case of `CCOc1ccc2c(c1)sc1nc(-c3ccccc3)c(CN3CCN(c4ccccn4)CC3)n12`, the result in the assay on HepG2 [1], in the assay on HepG2 [15], in the assay with HepG2 [16], in the assay with HepG2 [17], in the assay on HepG2 [18] and in the assay with HepG2 [19] was Active. Moreover, the result in the assay on HepG2 [20], with HepG2 [21], in the assay with HepG2 [22], with HeLa [12], in the assay on MCF7 [13] and with HepG2 [23] was Active. In the assay on HepG2 [14], the “fold change (FC)” value is listed as 2. For the same compound, the Activity was found to be 55.24% in the assay on HepG2 [2], 13.42% in the assay with HepG2 [6] and 31.33% in the assay with HepG2 [10]. Further, the Ratio IC50 with HeLa [3] amounted to 3.67; in the assay on MCF7 [5], 3.59; in the assay on HepG2 [9], 5.63. Further, the IC50 came to 16 µM in assay [4], 2.84 µM with HepG2 [7], 4.45 µM with MCF7 [8] and 4.36 µM in the assay with HeLa [11].
As for `c1ccc(-c2nc3sc4ccccc4n3c2CN2CCCC2)cc1`, the result with HepG2 [1], in the assay on HeLa [12] and in the assay on MCF7 [13] was Active. In addition, the Activity in the assay on HepG2 [2] turned out to be 60.2%; with HepG2 [6] it was 10.52%; with HepG2 [10] it was 29.27%. For the same compound, the values for the Ratio IC50 in the assay with HeLa [3], in the assay on MCF7 [5] and with HepG2 [9] were 3.98, 4.78 and 6.15, respectively. Also, the IC50 came out at 18.5 µM in assay [4], 3.01 µM in the assay on HepG2 [7], 3.87 µM in the assay with MCF7 [8] and 4.65 µM in the assay on HeLa [11].
For the compound `Cc1ccc2c(c1)sc1nc(-c3ccccc3)c(CN3CCOCC3)n12`, the result with HepG2 [1], in the assay with HeLa [12] and in the assay with MCF7 [13] was Active. The Activity with HepG2 [2] was 70.89%; in the assay with HepG2 [6] it was 8.2%; with HepG2 [10], 20.9%. Further, the Ratio IC50 worked out at 2.5 in the assay on HeLa [3], 5 with MCF7 [5] and 5.78 with HepG2 [9]. Further, the IC50 in assay [4] was determined as 19 µM; with HepG2 [7], 3.29 µM; in the assay on MCF7 [8], 3.8 µM; in the assay with HeLa [11], 7.59 µM.
`CCOc1ccc2c(c1)sc1nc(-c3ccccc3)c(CN3CCOCC3)n12`: the outcome in the assay with HepG2 [1], in the assay with HeLa [12] and in the assay with MCF7 [13] was Active. The figures for the Activity with HepG2 [2], in the assay on HepG2 [6] and in the assay on HepG2 [10] were 73.54%, 5.99% and 20.46%, respectively. The Ratio IC50 worked out at 3.57 with HeLa [3], 5 in the assay on MCF7 [5] and 5.97 with HepG2 [9]. In addition, the IC50 was determined as 21 µM in assay [4], 3.52 µM in the assay with HepG2 [7], 4.2 µM in the assay with MCF7 [8] and 5.89 µM in the assay with HeLa [11].
Turning to `Cc1ccc2c(c1)sc1nc(-c3ccccc3)c(CN3CCCC3)n12`, the outcome with HepG2 [1], in the assay on HeLa [12] and in the assay on MCF7 [13] was Active. The figures for the Activity in the assay on HepG2 [2], in the assay on HepG2 [6] and with HepG2 [10] were 73.97%, 7.13% and 18.95%, respectively. Further, the “Ratio IC50” value in the assay on HeLa [3] turned out to be 2.163; in the assay with MCF7 [5] it was 4.6; in the assay on HepG2 [9], 4.86. The IC50 is 17.5 µM in assay [4], 3.6 µM in the assay on HepG2 [7], 3.8 µM in the assay on MCF7 [8] and 8.09 µM with HeLa [11].
